Laboratory results as given in ChEMBL document CHEMBL2157922, “Synthesis and antifungal activity of diverse C-2 pyridinyl and pyridinylvinyl substituted quinolines” (2012).
In brackets after ≈: the same amount, converted by molar mass.

What was measured:
Candida albicans [1] = assay: Antifungal activity against Candida albicans ATCC 10231 at 31.2 ug/ml after 24 hrs; format: functional; conditions: ATCC 10231, 24 h
In short: (§1)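 C. albicans was grown in 96-well RPMI-1640 broth microdilution with compound wells diluted from DMSO stocks. Growth wells with matched DMSO and sterility wells were included. After 24 h at 30 °C in a moist, dark chamber, OD405 was read. % inhibition = 100 − (CTW − SCW)/(GCW − SCW) OD, done in duplicate.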

Saccharomyces cerevisiae = assay: Antifungal activity against Saccharomyces cerevisiae ATCC 9763 after 48 hrs by broth microdilution technique; format: functional; conditions: ATCC 9763, 48 h
In short: (§2)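 Yeasts were tested by CLSI broth microdilution in RPMI-1640 buffered to pH 7.0 with MOPS, with compound from 250 down to 0.98 in DMSO stocks. Trays were held at 30 °C in a moist, dark chamber. MIC100, the lowest concentration giving total visual inhibition against the growth control, was read by eye at 48 h.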

Candida albicans [2] = assay: Antifungal activity against Candida albicans ATCC 10231 after 48 hrs by broth microdilution technique; format: functional; conditions: ATCC 10231, 48 h; in short: as §2
Candida albicans [3] = assay: Antifungal activity against Candida albicans CCC 126 after 48 hrs by broth microdilution technique; format: functional; conditions: CCC 126, 48 h
Cryptococcus neoformans [4] = assay: Antifungal activity against Cryptococcus neoformans IM 983040 after 48 hrs by broth microdilution technique; format: functional; conditions: IM 983040, 48 h
In short: (§3)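 C. neoformans was tested by 96-well RPMI-1640 microdilution, with DMSO-matched growth and sterility control wells. Plates were incubated 48 h at 30 °C in a moist, dark chamber and read at OD405. % inhibition = 100 − (CTW − SCW)/(GCW − SCW), in duplicate. For the clinical isolates, MIC80 and MIC50 are the lowest concentrations giving 80% and 50% inhibition.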

Aspergillus flavus = assay: Antifungal activity against Aspergillus flavus ATCC 9170 after 48 hrs by broth microdilution technique; format: functional; conditions: ATCC 9170, 48 h
In short: (§4)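 Moulds and dermatophytes were run by CLSI broth microdilution in MOPS-buffered RPMI-1640 at pH 7.0. Aspergillus was incubated at 30 °C and dermatophytes at 28–30 °C, in a moist, dark chamber. MIC100, the lowest concentration with no visible growth, was read visually at a time set by growth of the control fungus.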

Cryptococcus neoformans [5] = assay: Antifungal activity against Cryptococcus neoformans ATCC 32264 at 31.2 ug/ml after 48 hrs; format: functional; conditions: ATCC 32264, 48 h; in short: as §3
Candida albicans [6] = assay: Antifungal activity against Candida albicans CCC 125 after 48 hrs by broth microdilution technique; format: functional; conditions: CCC 125, 48 h
Cryptococcus neoformans [7] = assay: Antifungal activity against Cryptococcus neoformans IM 972724 after 48 hrs by broth microdilution technique; format: functional; conditions: IM 972724, 48 h; in short: as §3
[8] = system: Trichophyton mentagrophytes; assay: Antifungal activity against Trichophyton mentagrophytes ATCC 9972 after 48 hrs by broth microdilution technique; format: functional; conditions: ATCC 9972, 48 h; in short: as §4
Candida albicans [9] = assay: Antifungal activity against Candida albicans ATCC 10231 at 7.8 ug/ml after 24 hrs; format: functional; conditions: ATCC 10231, 24 h; in short: as §1
Cryptococcus neoformans [10] = assay: Antifungal activity against Cryptococcus neoformans IM 00319 after 48 hrs by broth microdilution technique; format: functional; conditions: IM 00319, 48 h; in short: as §3
Cryptococcus neoformans [11] = assay: Antifungal activity against Cryptococcus neoformans IM 042074 after 48 hrs by broth microdilution technique; format: functional; conditions: IM 042074, 48 h; in short: as §3
Candida albicans [12] = assay: Antifungal activity against Candida albicans CCC 128 after 48 hrs by broth microdilution technique; format: functional; conditions: CCC 128, 48 h
Candida albicans [13] = assay: Antifungal activity against Candida albicans CCC 127 after 48 hrs by broth microdilution technique; format: functional; conditions: CCC 127, 48 h
Nannizzia gypsea = assay: Antifungal activity against Microsporum gypseum CCC 115 after 48 hrs by broth microdilution technique; format: functional; conditions: CCC 115, 48 h; in short: as §4
Cryptococcus neoformans [14] = assay: Antifungal activity against Cryptococcus neoformans IM 983036 after 48 hrs by broth microdilution technique; format: functional; conditions: IM 983036, 48 h; in short: as §3
Aspergillus niger = assay: Antifungal activity against Aspergillus niger ATCC 9029 after 48 hrs by broth microdilution technique; format: functional; conditions: ATCC 9029, 48 h; in short: as §4
Candida albicans [15] = assay: Antifungal activity against Candida albicans CCC 130 after 48 hrs by broth microdilution technique; format: functional; conditions: CCC 130, 48 h
Candida parapsilosis = assay: Antifungal activity against Candida parapsilosis CCC 124 after 48 hrs by broth microdilution technique; format: functional; conditions: Lodderomyces parapsilosis, CCC 124, 48 h
Candida albicans [16] = assay: Antifungal activity against Candida albicans CCC 129 after 48 hrs by broth microdilution technique; format: functional; conditions: CCC 129, 48 h
Cryptococcus neoformans [17] = assay: Antifungal activity against Cryptococcus neoformans ATCC 32264 after 48 hrs by broth microdilution technique; format: functional; conditions: ATCC 32264, 48 h; in short: as §2
Nakaseomyces glabratus = assay: Antifungal activity against Candida glabrata CCC 115 after 48 hrs by broth microdilution technique; format: functional; conditions: CCC 115, 48 h
Candida tropicalis = assay: Antifungal activity against Candida tropicalis CCC 131 after 48 hrs by broth microdilution technique; format: functional; conditions: CCC 131, 48 h
Pichia kudriavzevii = assay: Antifungal activity against Candida krusei CCC 117 after 48 hrs by broth microdilution technique; format: functional; conditions: CCC 117, 48 h
Candida albicans [18] = assay: Antifungal activity against Candida albicans CCC 130 after 24 hrs by broth microdilution technique; conditions: CCC 130, 24 h
Cryptococcus neoformans [19] = assay: Antifungal activity against Cryptococcus neoformans IM 972751 after 48 hrs by broth microdilution technique; format: functional; conditions: IM 972751, 48 h; in short: as §3
Cryptococcus neoformans [20] = assay: Antifungal activity against Cryptococcus neoformans ATCC 32264 at 15.6 ug/ml after 48 hrs; format: functional; conditions: ATCC 32264, 48 h; in short: as §3
Aspergillus fumigatus = assay: Antifungal activity against Aspergillus fumigatus ATCC 26934 after 48 hrs by broth microdilution technique; format: functional; conditions: ATCC 26934, 48 h; in short: as §4
Trichophyton rubrum = assay: Antifungal activity against Trichophyton rubrum CCC 113 after 48 hrs by broth microdilution technique; format: functional; conditions: CCC 113, 48 h
Candida albicans [21] = assay: Antifungal activity against Candida albicans ATCC 10231 at 15.6 ug/ml after 24 hrs; format: functional; conditions: ATCC 10231, 24 h; in short: as §1

- MIC (Saccharomyces cerevisiae): 62 µg/mL (≈ 301 µM)
- MIC (Candida albicans [2]): 62 µg/mL (≈ 301 µM)
- MIC50 (Candida albicans [2]): 7.8 µg/mL (≈ 37.8 µM)
- MIC80 (Candida albicans [2]): 15.6 µg/mL (≈ 75.6 µM)
- MIC50 (Candida albicans [3]): 15.6 µg/mL (≈ 75.6 µM)
- MIC80 (Candida albicans [3]): 31.2 µg/mL (≈ 151 µM)
- MIC50 (Cryptococcus neoformans [4]): 15.6 µg/mL (≈ 75.6 µM)
- MIC80 (Cryptococcus neoformans [4]): 31.2 µg/mL (≈ 151 µM)
- MIC (Aspergillus flavus): 62 µg/mL (≈ 301 µM)
- MIC50 (Candida albicans [6]): 15.6 µg/mL (≈ 75.6 µM)
- MIC80 (Candida albicans [6]): 15.6 µg/mL (≈ 75.6 µM)
- MIC50 (Cryptococcus neoformans [7]): 31.2 µg/mL (≈ 151 µM)
- MIC80 (Cryptococcus neoformans [7]): 31.2 µg/mL (≈ 151 µM)
- MIC [8]: 62 µg/mL (≈ 301 µM)
- MIC50 (Cryptococcus neoformans [10]): 31.2 µg/mL (≈ 151 µM)
- MIC80 (Cryptococcus neoformans [10]): 31.2 µg/mL (≈ 151 µM)
- MIC50 (Cryptococcus neoformans [11]): 15.6 µg/mL (≈ 75.6 µM)
- MIC80 (Cryptococcus neoformans [11]): 31.2 µg/mL (≈ 151 µM)
- MIC50 (Candida albicans [12]): 7.8 µg/mL (≈ 37.8 µM)
- MIC80 (Candida albicans [12]): 15.6 µg/mL (≈ 75.6 µM)
- MIC50 (Candida albicans [13]): 7.8 µg/mL (≈ 37.8 µM)
- MIC80 (Candida albicans [13]): 15.6 µg/mL (≈ 75.6 µM)
- MIC (Nannizzia gypsea): 62 µg/mL (≈ 301 µM)
- MIC50 (Cryptococcus neoformans [14]): 7.8 µg/mL (≈ 37.8 µM)
- MIC80 (Cryptococcus neoformans [14]): 31.2 µg/mL (≈ 151 µM)
- MIC (Aspergillus niger): 62 µg/mL (≈ 301 µM)
- MIC80 (Candida albicans [15]): 31.2 µg/mL (≈ 151 µM)
- MIC50 (Candida parapsilosis): 15.6 µg/mL (≈ 75.6 µM)
- MIC80 (Candida parapsilosis): 31.2 µg/mL (≈ 151 µM)
- MIC50 (Candida albicans [16]): 7.8 µg/mL (≈ 37.8 µM)
- MIC80 (Candida albicans [16]): 15.6 µg/mL (≈ 75.6 µM)
- MIC (Cryptococcus neoformans [17]): 62 µg/mL (≈ 301 µM)
- MIC50 (Cryptococcus neoformans [17]): 15.6 µg/mL (≈ 75.6 µM)
- MIC80 (Cryptococcus neoformans [17]): 15.6 µg/mL (≈ 75.6 µM)
- MIC50 (Nakaseomyces glabratus): 15.6 µg/mL (≈ 75.6 µM)
- MIC80 (Nakaseomyces glabratus): 15.6 µg/mL (≈ 75.6 µM)
- MIC50 (Candida tropicalis): 15.6 µg/mL (≈ 75.6 µM)
- MIC80 (Candida tropicalis): 31.2 µg/mL (≈ 151 µM)
- MIC50 (Pichia kudriavzevii): 31.2 µg/mL (≈ 151 µM)
- MIC80 (Pichia kudriavzevii): 62.5 µg/mL (≈ 303 µM)
- MIC50 (Candida albicans [18]): 15.6 µg/mL (≈ 75.6 µM)
- MIC50 (Cryptococcus neoformans [19]): 7.8 µg/mL (≈ 37.8 µM)
- MIC80 (Cryptococcus neoformans [19]): 31.2 µg/mL (≈ 151 µM)
- MIC (Aspergillus fumigatus): 62 µg/mL (≈ 301 µM)
- MIC (Trichophyton rubrum): 62 µg/mL (≈ 301 µM)
SMILES: c1ccc2nc(-c3ccncc3)ccc2c1
- inhibition at 31.2 µg/mL (Candida albicans [1]): 80%
- MFC (Saccharomyces cerevisiae): 250 µg/mL (≈ 1210 µM)
- MFC (Candida albicans [2]): 250 µg/mL (≈ 1210 µM)
- MFC (Aspergillus flavus): 125 µg/mL (≈ 606 µM)
- inhibition at 31.2 µg/mL (Cryptococcus neoformans [5]): 80%
- MFC [8]: 62 µg/mL (≈ 301 µM)
- inhibition at 7.8 µg/mL (Candida albicans [9]): 50%
- MFC (Nannizzia gypsea): 62 µg/mL (≈ 301 µM)
- MFC (Aspergillus niger): 125 µg/mL (≈ 606 µM)
- MFC (Cryptococcus neoformans [17]): 125 µg/mL (≈ 606 µM)
- inhibition at 15.6 µg/mL (Cryptococcus neoformans [20]): 80%
- MFC (Aspergillus fumigatus): 125 µg/mL (≈ 606 µM)
- MFC (Trichophyton rubrum): 62 µg/mL (≈ 301 µM)
- inhibition at 15.6 µg/mL (Candida albicans [21]): 80%
